These results are taken from ChEMBL document CHEMBL4513216, “Probing the Open Global Health Chemical Diversity Library for Multistage-Active Starting Points for Next-Generation Antimalarials” (ACS Infect Dis, 2020).

This series can be described thus: Toxicity liver stage against HepG2, at 10uM. The series is classed as cell-based. Set-up: test concentration 10 uM, cell line HepG2-A16-CD81EGFP. The following applies: human, HepG2-A16-CD81EGFP cells; read-out: INHIBITION
Put shortly: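 Uninfected HepG2-A16-CD81EGFP cells, 3 × 10^3 per well, 1536-well, plated on prespotted compound at 10 μM final, parasite-free screening media added to match infected plates; puromycin 10 μM positive, DMSO 0.5% negative; run in parallel with 48 h PbLuc assay at 37 °C, 5% CO2; viability by CellTiter-Glo luminescence, normalized to controls.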

With `CN(CCc1ccccc1)Cc1nc(Cc2cccc(F)c2)no1`, the cytotoxicity at 10 µM turned out to be 0.276%.

On to `COc1cc(OC)nc(N2CCCC(c3nccn3CCN(C)C)C2)n1` (stereo not drawn), for which the cytotoxicity at 10 µM was 5.12%.

For `Cn1ccnc1Sc1ccc(S(N)(=O)=O)cn1`, the cytotoxicity at 10 µM is -1.6%.

Consider `O=S(=O)(CC1CCCCC1)NCc1ccc(O)nc1`, for which the cytotoxicity at 10 µM is 5.27%.

As for `O=C(NCc1cn2c(n1)CN(Cc1nccs1)CC2)C1CCC1`, the cytotoxicity at 10 µM was 4.61%.

As for `COc1cccc(OCCc2nnc(NC(C)=O)s2)c1`, the cytotoxicity at 10 µM is 4.84%.

With `Cc1cc(C(=O)NCCN2CCCCC2)nn1C(C)(C)C`, the cytotoxicity at 10 µM was -3%.

On to `CC(Cn1cccn1)NC(=O)N1CCN(Cc2cccs2)CC1` (stereo not drawn), for which the cytotoxicity at 10 µM came out at 2.31%.

Consider `COc1ccccc1C(=O)NCC(c1cccn1C)N1CCOCC1` (stereo not drawn), for which the cytotoxicity at 10 µM is 7.11%.

On to `Oc1ccc(Cl)cc1CNCc1ccccc1C(F)(F)F`, for which the cytotoxicity at 10 µM is 2.67%.

Turning to `O=C(NCCc1ccc(F)cc1)NC1CCCc2c1cnn2CCO` (stereo not drawn), the cytotoxicity at 10 µM was -3.46%.

As for `CC(=O)NC1CCN(c2ccc(C#N)cc2C(F)(F)F)CC1`, the cytotoxicity at 10 µM is 0.536%.

On to `CN(C)S(=O)(=O)Nc1ccc(-n2nncc2C(F)(F)F)cc1`, for which the cytotoxicity at 10 µM was -2.64%.

`CCOc1ccc(NC(=O)N2CCOC(C(N)=O)C2)cc1Cl` (stereo not drawn): the cytotoxicity at 10 µM was -140%.

`COc1ccccc1CCN1CCCC(CN(C)Cc2ccc(C)o2)C1` (stereo not drawn): the cytotoxicity at 10 µM is -0.813%.

Consider `Cc1ncc(CNC(=O)CCc2ccccc2F)c(C2CCCN2C)n1` (stereo not drawn), for which the cytotoxicity at 10 µM is -7.55%.

For the molecule `C[C@@H](CO)Nc1cc(-c2cn[nH]c2)ncn1`, the cytotoxicity at 10 µM is -10.6%.

As for `CCCn1cc(NC(=O)c2cccnc2O)ccc1=O`, the cytotoxicity at 10 µM was -13.1%.

Turning to `C=C(C)CN(CC)S(=O)(=O)c1cccc(F)c1C#N`, the cytotoxicity at 10 µM is -6.03%.

For the molecule `Cc1nn(C)c(N(C)C)c1CNCc1cccnc1N(C)C`, the cytotoxicity at 10 µM came to 1.84%.

For `CC(=O)c1cnc(N(C)Cc2cnc3ccccc3n2)nc1C`, the cytotoxicity at 10 µM amounted to 2.4%.

Turning to `Cc1cc(C)n(CC(C)NC(=O)c2cc(C(C)C)on2)n1` (stereo not drawn), the cytotoxicity at 10 µM worked out at 0.5%.

`Cc1cccc(SC2CCN(C(=O)CCCn3cnnn3)CC2)c1`: the cytotoxicity at 10 µM amounted to 0.647%.

With `CCc1nnc(Nc2cc(C)nc(C3CN(C(=O)C(C)C)CCO3)c2)s1` (stereo not drawn), the cytotoxicity at 10 µM stood at 7.25%.

For the molecule `Cc1noc(C)c1CNc1c(N2CCCC2)cccc1N1CCCC1`, the cytotoxicity at 10 µM turned out to be 6.17%.

Regarding `Cc1oncc1C(=O)N1CCc2ncnc(-c3cnn(C)c3)c2CC1`, the cytotoxicity at 10 µM is 7.07%.

On to `CN(C)C(=O)c1ccc(CNc2c(Cl)cccc2C#N)cc1`, for which the cytotoxicity at 10 µM was -50.6%.

For the molecule `CC1CCc2nc(O)c(C(=O)NCc3ccncc3)cc2C1` (stereo not drawn), the cytotoxicity at 10 µM was -1.37%.

`O=C(Nc1ccc(-c2nnc[nH]2)cc1)C1CCN1Cc1ccccc1` (stereo not drawn): the cytotoxicity at 10 µM turned out to be 9.73%.

Consider `Cc1cc(NC(=O)NCc2cccnc2OC2CCCC2)n(C)n1`, for which the cytotoxicity at 10 µM was -1.07%.

With `CC(CS(C)(=O)=O)N(C(=O)c1ccc(Cl)s1)C1CC1` (stereo not drawn), the cytotoxicity at 10 µM was found to be 1.51%.

With `Cc1ncsc1COC(=O)c1cccc2c1OCCO2`, the cytotoxicity at 10 µM was 1.37%.

For `O=C(CC1CC1)N[C@@H]1CN(Cc2ccccn2)C[C@@H]2CCCO[C@@H]21`, the cytotoxicity at 10 µM was determined as 6.09%.

On to `Cn1cncc1CN1CCC(O)(Cn2nc(-c3cccs3)oc2=O)CC1`, for which the cytotoxicity at 10 µM is -5.46%.

On to `Cc1ccc(N(Cc2ccco2)C(=O)Cc2cc(=O)n(C)[nH]2)cc1`, for which the cytotoxicity at 10 µM is -152%.

Regarding `Cc1nccc(C(=O)N2CCCC2c2c(C)nn(C)c2C)n1` (stereo not drawn), the cytotoxicity at 10 µM is -2.42%.

For `COc1ccc(S(=O)(=O)NC(=O)c2c(C)noc2C(C)C)cc1C`, the cytotoxicity at 10 µM stood at 0.495%.

As for `Cc1ccsc1C(=O)N1CCC2(CC1)C(=O)N(C)CCN2CC1CC1`, the cytotoxicity at 10 µM is -110%.

Consider `CC(=O)c1cnc(NCCN2CCCC2)nc1C`, for which the cytotoxicity at 10 µM is -3.73%.

Consider `COc1ccc(C(O)CNC(=O)NCc2nc(C)cs2)cc1` (stereo not drawn), for which the cytotoxicity at 10 µM was -3.54%.

As for `NC(=O)C1CCN(C(=O)c2ccn(-c3ccc(F)cc3)n2)CC1`, the cytotoxicity at 10 µM was -1.34%.

Take `FC(F)(F)c1nnc2n1CCN(c1nc(C3CC3)ns1)C2`: the cytotoxicity at 10 µM stood at 8.21%.

Take `CSc1cccc(CNC(=O)[C@H]2CNC[C@H](C(=O)N3CCOCC3)C2)c1`: the cytotoxicity at 10 µM is -1.74%.

In the case of `Cc1nc(CC(=O)N2CCCC(n3ccnc3C(C)C)C2)cs1` (stereo not drawn), the cytotoxicity at 10 µM was -0.354%.

As to `OC(CN(Cc1ccccc1)Cc1ccncc1)c1ccco1` (stereo not drawn), the cytotoxicity at 10 µM was determined as 24.7%.

Consider `CCOc1cc(C)ccc1NC(=O)N(C)Cc1cnn(C)c1`, for which the cytotoxicity at 10 µM was -7.15%.

Consider `CN(c1cccnn1)C1CCN(C(=O)Cc2c[nH]c3ccccc23)CC1`, for which the cytotoxicity at 10 µM is -20.1%.

For `O=c1n(Cc2ccc(C(F)(F)F)cc2)nc2ncccn12`, the cytotoxicity at 10 µM is -4.06%.

For `CCC(NS(=O)(=O)N1CCOCC1)c1ccccc1OC` (stereo not drawn), the cytotoxicity at 10 µM was -45.1%.

Turning to `Cc1nc(C)c(CNC(=O)NC(c2nnc3n2CCC3)C(C)C)s1` (stereo not drawn), the cytotoxicity at 10 µM is -1.79%.

For `CCC(=O)N1CCC2(COCc3cnc(N4CCOCC4)nc32)C1` (stereo not drawn), the cytotoxicity at 10 µM is -66.2%.

On to `Cc1noc(C)c1CNC(=O)N1CCN(CC2CC2)CC1`, for which the cytotoxicity at 10 µM is -6.48%.

For the molecule `Cc1noc(C)c1CN(C)C(=O)c1ccc(NC2CC2)nc1`, the cytotoxicity at 10 µM was -4.94%.

Consider `CC(C)CN1C(=O)CC[C@H]2CN(C(=O)Cn3ccc(=O)cc3)CC[C@H]21`, for which the cytotoxicity at 10 µM was 0.582%.

As for `Cc1ccccc1CN(Cc1ccccn1)C(=O)CNS(C)(=O)=O`, the cytotoxicity at 10 µM was 1.48%.

Turning to `Cc1cc(C)n(CC2CCN(CC(O)CN3CCOCC3)CC2)n1` (stereo not drawn), the cytotoxicity at 10 µM is -7.35%.

Regarding `CC(C)=CCC/C(C)=C/CN1CCN(C)C2(CCNC(=O)CC2)C1` (stereo not drawn), the cytotoxicity at 10 µM was -54.1%.

On to `CS(=O)(=O)N1CCOCC2(CCN(Cc3ccoc3)CC2)C1`, for which the cytotoxicity at 10 µM came out at 2.64%.

Regarding `CN(C)CCN1CCO[C@H]2CN(C(=O)C3CCOCC3)C[C@H]21`, the cytotoxicity at 10 µM stood at 1.58%.

Regarding `Cc1nc(C)n(CCC(=O)NCC2CCCOC2)n1` (stereo not drawn), the cytotoxicity at 10 µM is 4.3%.

Take `CC1(C)Cc2ccc(C(=O)NC3CCOCC3)c(O)c2O1`: the cytotoxicity at 10 µM is -7.92%.

For the molecule `COCC1CC2(CCN(Cc3nc(C)cs3)CC2)CO1` (stereo not drawn), the cytotoxicity at 10 µM is -111%.

On to `Cc1noc(C)c1C(=O)N1CCCN(Cc2cscn2)CC1`, for which the cytotoxicity at 10 µM was -1.56%.

For the molecule `Cc1nc(C(=O)NCCS(=O)(=O)N2CCCC2)cs1`, the cytotoxicity at 10 µM was 13.4%.

`Cc1cc(C)n(CC2CCCCN2C(=O)c2ccc(C(N)=O)cc2)n1` (stereo not drawn): the cytotoxicity at 10 µM came to 3.09%.

Turning to `CC1CCCN(CCNC(=O)c2ccn(-c3cccc(F)c3)n2)C1` (stereo not drawn), the cytotoxicity at 10 µM is -3.25%.

Consider `Cc1cccnc1NC(=O)c1ccc(F)c(S(=O)(=O)NC2CC2)c1`, for which the cytotoxicity at 10 µM was 1.77%.

As to `COc1ccc(CN2C[C@@H]3CCCO[C@@H]3[C@H](NC(=O)CC3CC3)C2)cc1`, the cytotoxicity at 10 µM was 25.3%.

For the molecule `CC(C)(C)n1ncc2c1NC(=O)CC2c1ccccc1` (stereo not drawn), the cytotoxicity at 10 µM came to 19.2%.

For the molecule `Cn1ccc2cc(CC3COCCN(C(=O)c4ccccn4)C3)ccc21` (stereo not drawn), the cytotoxicity at 10 µM is 4.57%.

`O=C(c1ccc(O)cc1)N1C[C@@H]2CCN(c3cccnc3)C[C@@H]2C1`: the cytotoxicity at 10 µM is -50.9%.

For `Cc1nc(CN2CCN(Cc3cc4n(n3)CCNC4)CC2)cs1`, the cytotoxicity at 10 µM was -3.25%.

For the molecule `CC(C)OCc1nn(C)c2c1CCN(CC1CC1)C2`, the cytotoxicity at 10 µM was 4.91%.

Consider `Fc1cccc(-c2nnn3c2COC(CNCc2nccs2)C3)c1` (stereo not drawn), for which the cytotoxicity at 10 µM is -102%.

In the case of `Cc1noc(-c2ccc(N(C)Cc3cccnc3)nc2)n1`, the cytotoxicity at 10 µM is -1.24%.

As to `CN(C)CCN1CCO[C@H]2CN(Cc3ccccn3)C[C@H]21`, the cytotoxicity at 10 µM was -1.91%.

Regarding `CC(CN1CCCC1=O)NC(=O)c1ccc(C(F)(F)F)[nH]c1=O` (stereo not drawn), the cytotoxicity at 10 µM was -4.48%.

Consider `O=C(NCC(O)c1cccs1)c1ccco1` (stereo not drawn), for which the cytotoxicity at 10 µM was -14.7%.

`Cc1c(Cl)c(C(=O)NN2CCOCC2)nn1C`: the cytotoxicity at 10 µM turned out to be 7.47%.

As for `Cc1nc(CNC2(C(=O)OC(C)(C)C)CCCC2)oc1C`, the cytotoxicity at 10 µM was -0.457%.

As to `CC(C)CN1CC(c2nc(-c3ccsc3)c[nH]2)CC1=O` (stereo not drawn), the cytotoxicity at 10 µM is 6.65%.

On to `O[C@H]1[C@H](n2cc(-c3ccccc3)nn2)c2ccccc2C12CCNCC2`, for which the cytotoxicity at 10 µM worked out at 7.62%.

In the case of `CC1c2ncc(Cn3cncn3)n2CCN1C(=O)c1ccsc1` (stereo not drawn), the cytotoxicity at 10 µM is -0.551%.

For the molecule `CCS(=O)(=O)CCNC(=O)NC(C)c1ccc(C)s1` (stereo not drawn), the cytotoxicity at 10 µM was -8.64%.

`CCc1ncc2c(n1)CN(C(C(N)=O)c1ccccc1)CC2` (stereo not drawn): the cytotoxicity at 10 µM was -2.35%.

For `CN(C)CCn1ccnc1C1CCCN(C(=O)CCc2cccnc2)C1` (stereo not drawn), the cytotoxicity at 10 µM is -3.64%.

For `CCC1CN(CCCNS(C)(=O)=O)c2ccccc2O1` (stereo not drawn), the cytotoxicity at 10 µM was -7.03%.

As for `Cc1ccc(CNC(=O)c2ccc(=O)n(C)n2)c(OC2CCCC2)c1`, the cytotoxicity at 10 µM worked out at 5.25%.

Regarding `Cc1ccc(F)c(OC2(C(=O)O)CCN(C(=O)C3CCCC3)CC2)c1`, the cytotoxicity at 10 µM was 3.33%.

Regarding `CCCn1ncc(C(=O)N2CCC(N3CCCCC3)CC2)c1C`, the cytotoxicity at 10 µM was -143%.

For the molecule `CCOC(=O)N1CCC(n2cc3[nH]cccc-3c2=O)CC1`, the cytotoxicity at 10 µM was found to be 3.6%.

For the molecule `c1cc2n(n1)CC(CNCc1ccc(OCC3CC3)nc1)CN2` (stereo not drawn), the cytotoxicity at 10 µM is -3.97%.

Take `CCc1nc(C2CCCN2C(=O)c2csc(NC(C)=O)n2)no1` (stereo not drawn): the cytotoxicity at 10 µM is -5.12%.

Take `Cc1nc2cc(O)nn2c(C)c1CCC(=O)N(C)CCC(C)C`: the cytotoxicity at 10 µM is -146%.

Turning to `CCN(CC)S(=O)(=O)c1ccc(CNc2cc(C)nc(C)n2)cc1`, the cytotoxicity at 10 µM was -5.83%.

In the case of `O=C1COc2cc(S(=O)(=O)NCCC3=CCCCC3)c(Br)cc2N1`, the cytotoxicity at 10 µM is 15.7%.

For `Fc1cnc(NCC2Cn3nnc(-c4ccccc4)c3CO2)nc1` (stereo not drawn), the cytotoxicity at 10 µM is -64.7%.

In the case of `CSc1sc2c(O)cc(=O)[nH]c2c1C(N)=O`, the cytotoxicity at 10 µM is -2.1%.
